Measurements published in ChEMBL document CHEMBL5120972, “Small-Molecule Inhibitors of the MLL1 CXXC Domain, an Epigenetic Reader of DNA Methylation” (ACS Med Chem Lett, 2022).

Key:
[1] = biological target: T1, Lysine-specific demethylase 2B (Homo sapiens, UniProt Q8NHM5); assay: Inhibition of GST-tagged human KDM2B (604 to 660 residues) expressed in Escherichia coli BL21 cells incubated for 30 mins by fluorescence polarization assay
T1 sequence (Q8NHM5 whole entry): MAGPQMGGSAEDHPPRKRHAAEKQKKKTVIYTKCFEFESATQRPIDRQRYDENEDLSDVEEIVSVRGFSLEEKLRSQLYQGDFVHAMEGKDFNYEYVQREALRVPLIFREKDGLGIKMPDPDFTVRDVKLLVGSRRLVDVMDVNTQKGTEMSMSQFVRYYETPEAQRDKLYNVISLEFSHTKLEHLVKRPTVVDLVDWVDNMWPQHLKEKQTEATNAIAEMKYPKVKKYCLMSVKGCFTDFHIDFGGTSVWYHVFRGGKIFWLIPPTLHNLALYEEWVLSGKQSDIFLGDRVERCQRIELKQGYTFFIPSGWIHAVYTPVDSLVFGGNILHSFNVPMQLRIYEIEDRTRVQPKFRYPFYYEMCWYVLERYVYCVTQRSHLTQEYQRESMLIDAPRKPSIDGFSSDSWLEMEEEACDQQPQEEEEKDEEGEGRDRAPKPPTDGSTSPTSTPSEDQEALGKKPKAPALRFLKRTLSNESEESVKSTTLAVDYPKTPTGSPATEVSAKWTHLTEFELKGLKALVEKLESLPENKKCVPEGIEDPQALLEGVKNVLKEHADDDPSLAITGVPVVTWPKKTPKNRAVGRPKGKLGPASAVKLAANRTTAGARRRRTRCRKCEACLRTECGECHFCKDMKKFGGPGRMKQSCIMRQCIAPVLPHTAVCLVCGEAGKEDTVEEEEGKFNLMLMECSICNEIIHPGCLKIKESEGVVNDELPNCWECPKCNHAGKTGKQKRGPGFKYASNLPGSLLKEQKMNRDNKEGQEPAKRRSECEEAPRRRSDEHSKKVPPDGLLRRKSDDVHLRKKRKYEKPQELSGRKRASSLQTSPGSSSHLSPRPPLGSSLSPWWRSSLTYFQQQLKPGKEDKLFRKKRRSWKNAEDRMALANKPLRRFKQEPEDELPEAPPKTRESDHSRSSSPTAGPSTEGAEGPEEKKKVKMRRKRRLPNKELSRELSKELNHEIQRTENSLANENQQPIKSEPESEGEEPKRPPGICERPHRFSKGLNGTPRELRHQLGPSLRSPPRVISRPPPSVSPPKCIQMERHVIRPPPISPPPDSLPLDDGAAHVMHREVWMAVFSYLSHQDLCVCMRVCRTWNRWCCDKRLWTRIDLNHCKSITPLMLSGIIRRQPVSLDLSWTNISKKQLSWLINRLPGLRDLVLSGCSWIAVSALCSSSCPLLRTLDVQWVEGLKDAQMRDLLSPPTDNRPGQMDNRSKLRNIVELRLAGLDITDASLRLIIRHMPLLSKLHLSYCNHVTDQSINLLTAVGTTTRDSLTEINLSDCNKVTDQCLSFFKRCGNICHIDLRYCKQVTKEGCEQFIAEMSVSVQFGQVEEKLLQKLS
Procedure, shortened: (§1)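 Competition fluorescence polarization assay. CXXC domain protein is held at 2× its own KD. All domains are expressed and purified by the same method. Standard deviations come from three separate measurements.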

[2] = biological target: Methylcytosine dioxygenase TET1 (Homo sapiens, UniProt Q8NFU7); assay: Inhibition of GST-tagged human TET1 (583 to 633 residues) expressed in Escherichia coli BL21 cells incubated for 30 mins by fluorescence polarization assay; procedure, shortened: as §1
Methylcytosine dioxygenase TET1, sequence (Q8NFU7 whole entry, the tested form may be a part): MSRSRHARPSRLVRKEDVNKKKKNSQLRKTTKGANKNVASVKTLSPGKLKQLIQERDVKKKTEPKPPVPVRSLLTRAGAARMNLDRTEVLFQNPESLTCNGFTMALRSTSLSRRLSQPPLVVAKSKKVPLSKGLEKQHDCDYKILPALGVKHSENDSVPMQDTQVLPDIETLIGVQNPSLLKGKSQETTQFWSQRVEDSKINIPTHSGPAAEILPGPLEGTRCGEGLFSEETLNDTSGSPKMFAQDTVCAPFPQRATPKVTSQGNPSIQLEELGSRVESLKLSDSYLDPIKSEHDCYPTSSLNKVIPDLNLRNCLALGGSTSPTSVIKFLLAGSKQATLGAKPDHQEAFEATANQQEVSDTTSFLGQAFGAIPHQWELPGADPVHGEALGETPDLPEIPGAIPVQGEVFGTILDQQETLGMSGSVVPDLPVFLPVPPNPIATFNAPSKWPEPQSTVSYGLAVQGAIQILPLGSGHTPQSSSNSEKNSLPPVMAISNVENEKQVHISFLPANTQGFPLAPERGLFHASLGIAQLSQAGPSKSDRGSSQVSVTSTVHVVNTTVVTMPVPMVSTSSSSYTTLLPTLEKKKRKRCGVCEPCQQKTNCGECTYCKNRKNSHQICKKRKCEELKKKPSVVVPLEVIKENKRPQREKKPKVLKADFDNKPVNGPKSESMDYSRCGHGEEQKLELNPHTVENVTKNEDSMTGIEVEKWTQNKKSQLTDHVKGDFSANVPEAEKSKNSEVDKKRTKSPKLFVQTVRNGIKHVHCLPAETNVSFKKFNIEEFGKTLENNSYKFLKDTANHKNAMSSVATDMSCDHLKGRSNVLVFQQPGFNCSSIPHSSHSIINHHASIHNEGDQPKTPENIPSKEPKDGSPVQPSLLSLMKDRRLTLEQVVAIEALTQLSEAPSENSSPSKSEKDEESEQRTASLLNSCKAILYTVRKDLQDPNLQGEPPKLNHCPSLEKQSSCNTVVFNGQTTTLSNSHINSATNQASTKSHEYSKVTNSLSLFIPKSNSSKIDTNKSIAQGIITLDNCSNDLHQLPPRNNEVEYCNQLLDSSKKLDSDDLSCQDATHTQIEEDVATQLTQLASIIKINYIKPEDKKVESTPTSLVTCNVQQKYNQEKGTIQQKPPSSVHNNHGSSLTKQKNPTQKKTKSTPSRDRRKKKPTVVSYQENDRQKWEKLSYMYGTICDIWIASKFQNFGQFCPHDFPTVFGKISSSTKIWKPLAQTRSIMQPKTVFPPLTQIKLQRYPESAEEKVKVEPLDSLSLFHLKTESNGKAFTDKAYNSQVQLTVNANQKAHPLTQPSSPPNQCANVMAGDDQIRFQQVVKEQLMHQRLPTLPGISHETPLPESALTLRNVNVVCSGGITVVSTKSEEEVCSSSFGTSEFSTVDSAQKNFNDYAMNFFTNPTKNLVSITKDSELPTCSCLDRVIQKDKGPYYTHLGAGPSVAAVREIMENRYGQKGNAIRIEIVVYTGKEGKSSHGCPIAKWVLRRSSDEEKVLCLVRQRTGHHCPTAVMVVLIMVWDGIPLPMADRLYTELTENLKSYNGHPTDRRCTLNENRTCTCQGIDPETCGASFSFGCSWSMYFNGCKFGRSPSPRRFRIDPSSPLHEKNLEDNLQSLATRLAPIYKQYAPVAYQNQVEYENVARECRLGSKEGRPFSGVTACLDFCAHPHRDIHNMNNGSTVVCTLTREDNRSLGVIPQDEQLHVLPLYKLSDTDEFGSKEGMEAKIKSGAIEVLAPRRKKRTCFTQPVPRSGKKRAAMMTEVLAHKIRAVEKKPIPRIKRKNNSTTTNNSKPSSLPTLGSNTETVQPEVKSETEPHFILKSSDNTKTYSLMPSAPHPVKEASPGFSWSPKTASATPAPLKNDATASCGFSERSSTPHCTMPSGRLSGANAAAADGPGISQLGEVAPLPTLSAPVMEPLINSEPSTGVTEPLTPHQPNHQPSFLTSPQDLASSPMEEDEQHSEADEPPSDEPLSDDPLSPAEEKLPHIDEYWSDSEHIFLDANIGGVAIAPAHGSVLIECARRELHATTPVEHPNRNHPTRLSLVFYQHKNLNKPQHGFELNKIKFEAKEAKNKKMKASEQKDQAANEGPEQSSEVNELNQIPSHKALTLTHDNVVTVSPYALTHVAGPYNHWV

[3] = biological target: Methylcytosine dioxygenase TET3 (Homo sapiens, UniProt O43151); assay: Inhibition of GST-tagged human TET3 ([…] residues) expressed in Escherichia coli BL21 cell incubated for 30 mins by fluorescence polarization assay; procedure, shortened: as §1
Methylcytosine dioxygenase TET3, sequence (O43151 whole entry): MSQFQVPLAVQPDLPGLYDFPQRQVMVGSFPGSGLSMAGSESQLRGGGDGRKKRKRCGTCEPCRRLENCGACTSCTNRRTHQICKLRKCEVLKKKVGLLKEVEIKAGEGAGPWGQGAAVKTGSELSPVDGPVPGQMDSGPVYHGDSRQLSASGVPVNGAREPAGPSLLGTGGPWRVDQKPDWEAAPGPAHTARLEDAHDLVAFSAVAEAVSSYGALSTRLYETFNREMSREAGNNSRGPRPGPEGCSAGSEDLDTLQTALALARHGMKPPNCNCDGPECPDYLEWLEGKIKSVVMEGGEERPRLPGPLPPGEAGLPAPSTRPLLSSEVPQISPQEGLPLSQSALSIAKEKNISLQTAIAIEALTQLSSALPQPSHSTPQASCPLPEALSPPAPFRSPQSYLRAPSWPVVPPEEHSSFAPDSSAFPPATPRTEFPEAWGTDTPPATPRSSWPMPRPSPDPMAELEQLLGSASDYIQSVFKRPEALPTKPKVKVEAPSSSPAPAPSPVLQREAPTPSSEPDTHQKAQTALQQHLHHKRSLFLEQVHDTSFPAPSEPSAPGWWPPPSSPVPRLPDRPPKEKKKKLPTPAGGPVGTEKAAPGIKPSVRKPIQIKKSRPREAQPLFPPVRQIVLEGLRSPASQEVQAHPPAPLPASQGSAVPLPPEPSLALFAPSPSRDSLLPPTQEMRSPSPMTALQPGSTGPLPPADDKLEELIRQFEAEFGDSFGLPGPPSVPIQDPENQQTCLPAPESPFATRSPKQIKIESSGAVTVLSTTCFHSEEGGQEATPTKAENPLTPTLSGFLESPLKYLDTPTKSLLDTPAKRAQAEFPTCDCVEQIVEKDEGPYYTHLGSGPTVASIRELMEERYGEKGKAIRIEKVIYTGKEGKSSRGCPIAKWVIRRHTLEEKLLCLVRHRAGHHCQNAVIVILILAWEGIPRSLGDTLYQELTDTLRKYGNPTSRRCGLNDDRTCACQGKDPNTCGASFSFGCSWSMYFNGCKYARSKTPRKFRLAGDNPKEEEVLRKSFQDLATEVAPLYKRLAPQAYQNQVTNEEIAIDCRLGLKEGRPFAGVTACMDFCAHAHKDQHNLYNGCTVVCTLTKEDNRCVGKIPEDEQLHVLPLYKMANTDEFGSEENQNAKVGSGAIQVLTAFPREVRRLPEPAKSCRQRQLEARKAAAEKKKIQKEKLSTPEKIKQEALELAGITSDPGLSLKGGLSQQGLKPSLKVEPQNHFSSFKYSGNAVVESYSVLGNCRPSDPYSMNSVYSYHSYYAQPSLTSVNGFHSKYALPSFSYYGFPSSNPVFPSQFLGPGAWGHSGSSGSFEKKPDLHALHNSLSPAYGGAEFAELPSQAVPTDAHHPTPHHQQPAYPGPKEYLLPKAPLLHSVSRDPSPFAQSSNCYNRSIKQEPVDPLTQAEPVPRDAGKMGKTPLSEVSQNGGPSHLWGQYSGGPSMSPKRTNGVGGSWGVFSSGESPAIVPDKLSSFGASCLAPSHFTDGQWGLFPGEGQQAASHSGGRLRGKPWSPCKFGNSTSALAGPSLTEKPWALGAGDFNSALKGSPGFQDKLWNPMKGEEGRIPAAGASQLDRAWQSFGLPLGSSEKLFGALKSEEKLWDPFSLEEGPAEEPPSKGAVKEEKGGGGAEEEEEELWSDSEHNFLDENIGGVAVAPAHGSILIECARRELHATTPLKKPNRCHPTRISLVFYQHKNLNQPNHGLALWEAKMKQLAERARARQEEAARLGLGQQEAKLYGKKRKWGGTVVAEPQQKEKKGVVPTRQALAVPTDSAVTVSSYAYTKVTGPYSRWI

| Compound | IC50 [1] [µM] | IC50 [2] [µM] | IC50 [3] [µM] |
| --- | --- | --- | --- |
| C=CC(=O)N1CCC(c2ccccc2)(c2nnn[nH]2)CC1 | 8.3 | 11 | 5.5 |
| C=CC(=O)N1CCC(c2ccc(OC)cc2)(c2nnn[nH]2)CC1 | 32 | 31 | 15.5 |
| C=CC(=O)N1CCC(C(=O)O)(c2ccc(OC)cc2)CC1 | 53 | 81 | 30 |
| C=CC(=O)N1CCC(C(=O)NS(=O)(=O)c2ccccc2)(c2ccccc2)CC1 | 35 | 107 | 33 |
| C=CC(=O)N1CCC(C(=O)O)(c2ccccc2)CC1 | 6.4 | 11.3 | 5.1 |
| C=CC(=O)N1CCC(c2cccc(OCC)c2)(c2nnn[nH]2)CC1 | 9.4 | 10.7 | 7 |
| C=CC(=O)N1CCC(c2ccc(OCC)cc2)(c2nnn[nH]2)CC1 | 30 | 24 | 21 |
| C=CC(=O)N1CCC(C(=O)O)(c2ccc(OCC)cc2)CC1 | 3.6 | 6.3 | 5.8 |
| C=CC(=O)N1CCC(C(=O)O)(c2ccc(Cl)cc2)CC1 | 53 | 166 | 48 |
